Results published in paper PMC9306928 (Journal of Veterinary Pharmacology and Therapeutics, 2022).
Read-outs that look alike come from different tables or passages of the source. Marks after values point to notes of the source that are not given here.

Assays:
COX‐1/COX‐2 [1] = conditions: cited from earlier work
[2] = test system: PGE2 formation in gastric mucosa; conditions: rat carrageenan model, dose of 40 mg/kg; ref Iñiguez et al. (2010); cited from earlier work
COX‐2 = target: T1, COX‐2 (Canis lupus familiaris, UniProt Q8SPQ9); assay type: cell-based, dog
T1 sequence (Q8SPQ9 18-604): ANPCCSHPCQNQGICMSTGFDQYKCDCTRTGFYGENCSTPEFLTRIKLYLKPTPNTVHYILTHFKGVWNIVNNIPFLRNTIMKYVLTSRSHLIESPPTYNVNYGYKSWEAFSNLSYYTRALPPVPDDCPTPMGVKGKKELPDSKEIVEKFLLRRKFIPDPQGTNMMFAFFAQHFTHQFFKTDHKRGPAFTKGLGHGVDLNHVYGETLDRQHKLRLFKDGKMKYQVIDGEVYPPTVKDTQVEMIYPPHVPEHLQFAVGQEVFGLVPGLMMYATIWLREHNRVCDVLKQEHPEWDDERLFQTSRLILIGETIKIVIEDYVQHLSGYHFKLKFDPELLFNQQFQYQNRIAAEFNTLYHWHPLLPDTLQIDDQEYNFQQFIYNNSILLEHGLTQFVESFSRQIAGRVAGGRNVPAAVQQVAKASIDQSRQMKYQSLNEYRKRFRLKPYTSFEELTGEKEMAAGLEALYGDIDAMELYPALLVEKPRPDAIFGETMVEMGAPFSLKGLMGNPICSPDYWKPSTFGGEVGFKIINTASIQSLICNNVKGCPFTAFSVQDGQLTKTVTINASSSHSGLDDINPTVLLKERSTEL
How it was run: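 Citrated blood from three male and three female Beagles was held 4–6 h at ca 2–8°C. Duplicates received test compound at final 100, 30, 10, 3, 1, 0.3, 0.1 or 0 µM (one enantiomer max 30 µM; 0.4% DMSO) with LPS 1 µg/ml final, for 24 h at ca 37°C with orbital agitation. Plasma PGE2 was measured by ELISA (1:1000). Per-dog Hill fits gave IC50 and gamma; IC20/IC80 were derived.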

COX‐1 = target: T2, COX‐1 (Canis lupus familiaris, UniProt Q8HZR1); assay type: cell-based, dog; conditions: Hill equation fit of TXB2 formation; mean of six dogs
T2 sequence (Q8HZR1 28-603): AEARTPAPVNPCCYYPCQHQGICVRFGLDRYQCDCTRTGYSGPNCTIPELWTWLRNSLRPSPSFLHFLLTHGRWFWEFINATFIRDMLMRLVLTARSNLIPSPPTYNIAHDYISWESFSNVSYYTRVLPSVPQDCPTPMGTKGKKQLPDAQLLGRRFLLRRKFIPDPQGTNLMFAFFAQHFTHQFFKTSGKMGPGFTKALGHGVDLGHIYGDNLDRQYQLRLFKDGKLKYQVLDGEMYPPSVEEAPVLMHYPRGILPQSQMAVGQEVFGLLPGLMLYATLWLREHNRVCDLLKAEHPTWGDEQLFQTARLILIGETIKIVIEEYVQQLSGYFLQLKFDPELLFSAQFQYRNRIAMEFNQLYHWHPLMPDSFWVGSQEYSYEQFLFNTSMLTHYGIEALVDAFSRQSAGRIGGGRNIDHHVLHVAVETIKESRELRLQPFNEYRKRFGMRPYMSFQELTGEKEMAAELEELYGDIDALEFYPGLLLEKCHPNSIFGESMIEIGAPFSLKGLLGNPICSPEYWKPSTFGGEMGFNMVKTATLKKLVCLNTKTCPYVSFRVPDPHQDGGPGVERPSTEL
How it was run: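 Whole blood from six male Beagles was drawn without anticoagulant and used at once. Duplicate incubations received test compound at final 500, 300, 100, 30, 10, 3, 1 or 0 µM (0.4% v/v DMSO) plus PBS, for 1 h at ca 37°C with gentle shaking. Serum TXB2 was measured by ELISA (1:3000, 412 nm). Per-dog 4-parameter Hill fits gave IC50 and gamma, and IC20/IC80 were calculated from these.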

COX‐1/COX‐2 [3] = assay: Selectivity for COX‐2 inhibition; assay type: cell-based; conditions: dog whole blood, not corrected for blood cell partitioning
How it was run: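 Selectivity was the quotient of mean IC50 values (six Beagles each) from two canine whole blood assays. One was clotting-induced TXB2 (COX-1; unanticoagulated blood, 1 h, ca 37°C). The other was LPS-induced PGE2 (COX-2; citrated blood, 1 µg/ml LPS, 24 h). Both were read by ELISA and Hill-fitted. IC50 ratios were tested by paired t test, and compounds by one-way ANOVA/Tukey.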

[4] = ref King et al., 2010, McCann et al., 2004
[5] = whole blood concentration, not corrected for blood cell partitioning

SMILES: CC(C(=O)O)c1ccc2c(c1)[nH]c1ccc(Cl)cc12 (stereo not shown) [carprofen]
- COX‐2 selectivity ratio (COX‐1/COX‐2 [1]; ref Briedeau et al., 2001): ~6.5

SMILES: CCc1ccc(Nc2c(F)c(F)cc(F)c2F)c(CC(=O)O)c1 [robenacoxib]
- COX‐2 selectivity ratio (COX‐1/COX‐2 [1]; [4]): 129

SMILES: CC1(C)OC(=O)C(OCC2CC2)=C1c1ccc(S(C)(=O)=O)cc1 [firocoxib]
- COX‐2 selectivity ratio (COX‐1/COX‐2 [1]; [4]): 384

SMILES: COc1ccc(-c2cc(C(F)F)nn2-c2ccc(S(N)(=O)=O)cc2)cc1F [deracoxib]
- COX‐2 selectivity ratio (COX‐1/COX‐2 [1]; [4]): 48.5

SMILES: NS(=O)(=O)c1ccc(N2N=C(C(F)(F)F)C[C@H]2c2ccc(F)cc2F)cc1 [(S)‐(‐)‐Enflicoxib]
- inhibition of PGE2 formation in gastric mucosa [2]: 18%
- Gamma (sigmoidicity factor), COX‐2 (COX‐2; Hill equation fit of PGE2 formation, mean of six dogs): 2.7
- Gamma (sigmoidicity factor), COX‐1 (COX‐1): 1.8
- Ratio IC50 (COX‐1/COX‐2) (COX‐1/COX‐2 [3]): 3.77‡

SMILES: NS(=O)(=O)c1ccc(N2N=C(C(F)(F)F)C[C@@H]2c2ccc(F)cc2F)cc1 [(R)‐(+)‐Enflicoxib]
- IC50 for COX‐2 inhibition expressed as blood level (COX‐2; [5]): > 12 µg/mL
- IC80 for COX‐2 inhibition expressed as blood level (COX‐2; [5]): > 12 µg/mL
